Bioassay records (PubChem)
DAGLB inh = blocks human DAGLB lipase activity | actives 0.059% (n = 340,000) | HEK293T DAGLB membrane lysate, EnzChek fluorogenic substrate | inhibition, % at 5.17 µM | Q8NCG7 | AID 504411; in the data active means inhibition above about 34%;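 further: 0% = enzyme with vehicle and 100% = wells lacking enzyme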
Fh CTSL1 inh = counter-screen for PFM18AAP inhibitors: inhibitors of F. hepatica cathepsin L1; recombinant F. hepatica cathepsin L1, Z-Leu-Arg-MCA fluorescence; inhibition, % at 5.96 µM; actives 0.49% (n = 300,000);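 active means inhibition above the mean of all tested compounds plus 3 SD, set per screening campaign, cut at about 17% in these data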;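 further: 0% = plate median of test compound wells and 100% = 1 µM Z-Phe-Ala-diazomethylketone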
NRP1-CendR mod = NRP-1/CendR interaction modulation | inhibition, % at 25 µM | O14786 | FAM-RPARPAR peptide binding to NRP-1, fluorescence polarization | actives 0.85% (n = 360,000) | AID 602438;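 active means inhibition or corrected inhibition above about 18%, plus a signal ratio from 0.5 to 1.5, limit read from the data, passing the limit was not always enough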
UCH37 DUB inh = human UCH37 deubiquitinating enzyme inhibition. purified proteasome/UCH37, Ub-AMC cleavage fluorescence. inhibition, % (test concentration not listed). actives 0.33% (n = 330,000);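 active means mean inhibition over replicate wells above about 20%, limit read from the data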;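 further: 0% = compound-free wells with enzyme and 100% = wells lacking proteasome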
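Signal – fluorescence, ex 355 nm, em 460 nm · System – Proteasome-bound UCH37 · Input – 0.15 nM proteasome as dispensed · Timing – 30 min preincubation with enzyme, 25 min cleavage at room temperature · Read-out basis – percent inhibition of cleavage signal versus uninhibited and no-proteasome wells · Medium – Tris-HCl pH 7.4 with ATP-MgCl2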
MT1-MMP act inh = blocks activation of human MT1-MMP | GFP/RFP ratio change, % at 20 µM | HT1080 RFP-PRO-GFP cells, GFP/RFP ratio fluorescence, overnight; percent of plate control window, DMSO zero | AID 651647 | actives 0.061% (n = 360,000) | P50281;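 active means GFP/RFP ratio change of at least 30% with cell ATP level not reduced by more than half and red fluorescence within 50% of control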
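Assay system – RFP-PRO-GFP reporter HT1080 cells · Compound dosing – single dose of 20 µM compound, 1% DMSO final · Incubation – overnight compound exposure at 37 °C · Measure – GFP/RFP fluorescence ratio · Benchmarks – DMSO wells and RFP-L50D-GFP cells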
UCH37 reconfirm = reconfirmed inhibitor of human deubiquitinase UCH37. shares compounds with UCH37 DUB inh. Proteasome-bound UCH37, Ub-AMC cleavage fluorescence. inhibition, % at 20 µM. actives 27% (n = 480);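 active means average inhibition over replicates above about 50%, so the earlier screening hit is confirmed, limit read from the data; inactive means the rest, counted as false positives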;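 further: based on cleavage rate fitted by regression over a 30 min kinetic read; 0% = proteasome plus Ub-AMC and 100% = Ub-AMC without proteasome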
MT1-MMP act val = validation of inhibitors of human MT1-MMP activation; HT1080 RFP-PRO-GFP cells, GFP and RFP fluorescence ratio, overnight; actives 10% (n = 200); inhibition, % at 20 µM; AID 652235; shares compounds with MT1-MMP act inh;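 active means inhibition of at least 50% in the primary cell screen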
Active calls of the source: *; / = not tested or not shown. Most compounds without a hit are left out; they make up all but 1.5% or so of the library.

SMILES	DAGLB inh	Fh CTSL1 inh	NRP1-CendR mod	UCH37 DUB inh	MT1-MMP act inh	UCH37 reconfirm	others
Cc1nc2ccccc2c(=O)n1N=Cc1cc(Br)cc(Br)c1O	/	/	/	0	/	/
O=C1NC(=O)N(c2ccc(F)cc2)C(=O)/C1=C/c1ccsc1	-1	35*	-10	4	-7	/
Cn1cccc1/C=C1/C(=O)NC(=S)N(Cc2ccc(F)cc2)C1=O	26	3	-13	6	39*	/	MT1-MMP act val=35
Clc1cccc(N2CCNCC2)c1Cl	1	-1	6	7	-9	/
CN1C(=O)C(=Cc2ccc(N3CCCCCC3)o2)C(=O)N(C)C1=S	1	-1	141	15	-71	/
CCOc1ccc(-n2c(O)c(C=Nc3ccc(N4CCOCC4)cc3)c(=O)[nH]c2=O)cc1	2	0	4	45*	5	12
CN(C)C(CNC(=O)Cc1c(Cl)cccc1Cl)c1ccccc1 (stereo not drawn)	-3	-1	26*	0	-4	/
COc1ccc(C(=O)NN=CC23CC[C@@H](O)CC2(O)CC[C@@H]2[C@@H]3CCC3(C)C(C4=CC(=O)OC4)CCC23O)cc1 (stereo partly drawn)	/	/	/	6	/	/
NC(=NN=Cc1ccc(O)cc1)N[N+](=O)[O-]	/	/	/	18	/	/
O=c1[nH]c(=S)n(C2CC2)c(O)c1/C=N/Nc1ccccc1	7	3	-9	/	61*	/	MT1-MMP act val=4
CC1CN1P(=O)(Oc1ccc2ccccc2c1)N1CC1C (stereo not drawn)	-1	/	14	3	-3	/
COc1ccc(OC)c(C(O)C(C)N)c1 (stereo not drawn)	0	/	19*	3	2	/
CC(C)C12CN3CCN(CC(C3)C1=NO)C2	/	/	/	5	/	/
Cc1ccccc1N1C(=O)/C(=C/c2ccco2)C(=O)NC1=S	/	2	/	/	/	/
CN1CCc2cc3c(c4c2C1Cc1ccccc1-4)OCO3 (stereo not drawn)	0	4	51*	/	-7	/
COC(=O)C1=C(c2ccc(OC)c(OC)c2)C[C@@H]2CC[C@H]1N2C(=O)N1CCCC1	1	/	-10	3	34*	/	MT1-MMP act val=3
O=C(Nc1ccc(Cl)cc1)ON=C(c1ccccc1)c1ccccn1	/	/	/	2	/	/
